A selection: hits, their analogues and other compounds. The true share with any hit is near 2.1%.
STAT1 blocker: reduces IFN-gamma driven STAT1 reporter signal; AID 920; 0.35% of 200,000 active; inhibition, % at 5.5 µM; NIH 3T3 STAT1-luciferase reporter, luminescence;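 active = inhibition above a set limit, the mean inhibition across all tested compounds plus 3 SD, cut at about 34% in these data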
L929 necroptosis: L929 zVAD cell death inhibition. L929 zVAD necroptosis rescue, ATP luminescence, 24 h; with zVAD 60 µM. viability rescue, % at 10 µM. 0.38% of 220,000 active. AID 1377;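 active = activation, scaled between plate controls, above about 75%, limit read from the data; inactive = activation under that limit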
STAT3 inh-1: inhibitors of IL-6 induced STAT3 signaling; 0.89% of 190,000 active; U3A cells, IL-6 STAT3-luciferase reporter, luminescence; host cell line lacks STAT1; inhibition, % at 5.5 µM;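 active = inhibition above the mean inhibition across all screened compounds plus 3 SD, cut at about 44% in these data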
STAT3 activator: activators of IL-6 induced STAT3 signaling; activation (% of control), % at 5.6 µM; 0.91% of 190,000 active; U3A cells, IL-6 STAT3-luciferase reporter, luminescence; 100% = signal with IL-6 EC80 alone; AID 871;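 active = activation above the screen-wide mean of compound activation plus 3 SD, cut at about 130% in these data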
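Test system: Human STAT1-deficient U3A cells with stable STAT3-luciferase reporter | Also added: Interleukin-6, 33 ng/mL | Timing: Compound pre-incubation 1 h before IL-6, then 6 h stimulation at 37 °C | Technique: Luciferase reporter luminescence | Read-out: Percent of IL-6-only median luminescence | Benchmarks: IL-6-only wells as 100% reference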
TNF necrop inh: TNF-alpha cell death inhibition in Jurkat FADD-/- cells; Jurkat FADD-/- TNF necroptosis rescue, ATP luminescence, 24 h; 0 = TNF only, 100 = no-TNF cells; activation (protection from cell death), % at 10 µM; 0.068% of 220,000 active; AID 463075;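 active = activation, meaning protection from cell death, of at least 50% relative to plate controls; inactive = activation below 50%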;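 also: necroptosis triggered by 40 ng/mL TNF-alpha added together with compound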
STAT3 inh-2: confirmation of STAT3 signaling inhibitors; U3A cells, IL-6 STAT3 luciferase reporter, luminescence; cell line lacks STAT1; shares compounds with STAT3 inh-1; 45% of 1,200 active; inhibition, % at 5.7 µM;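 active = inhibition above the hit cutoff computed for the primary STAT3 screen, cut at about 44% in these data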
NFkB inh STAT3ct: counter-screen for STAT3 inhibitors: NF-kappaB inhibition. shares compounds with STAT3 inh-1. HEK293T NF-kB luciferase reporter, TNF-alpha induced. inhibition, % at 5.7 µM. 36% of 1,200 active;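 active = inhibition above the mean of solvent-only control wells plus 3 SD, cutoff set per campaign, cut at about 13% in these data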
STAT1 inh 2: counter-screen for STAT3 inhibitors: STAT1 inhibition; NIH 3T3 STAT1-luciferase reporter, IFN-gamma induced, luminescence; inhibition, % at 5.7 µM; 27% of 1,200 active; shares compounds with STAT3 inh-1; AID 1317;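 active = inhibition above the mean plus 3 SD of solvent-only control wells, limit set per screening run, cut at about 16% in these data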
Hits are given with their value; - = inactive; . = no result given.

SMILES | STAT1 blocker | L929 necroptosis | STAT3 inh-1 | STAT3 activator | TNF necrop inh | STAT3 inh-2 | NFkB inh STAT3ct | STAT1 inh 2
Fc1ccc(Cn2c(-c3cscn3)nc3ccccc32)c(Cl)c1 | - | - | - | - | - | . | . | .
O=C(Nc1nnc(-c2ccco2)s1)c1ccccc1 | - | - | 47 | - | - | - | - | -
O=C(c1ccc(Cl)c(Cl)c1)N1CCC(=O)N(C(COCc2ccc(Cl)cc2)Cc2ccccc2)CC1 (centres undefined) | - | - | - | - | - | . | . | .
CCOc1ccc(S(=O)(=O)NCCN2CCOCC2)c2ccccc12 | - | - | - | - | - | . | . | .
N#Cc1cnn2c1nc(N1CCCCC1)c1ccccc12 | - | - | - | - | - | . | . | .
O=C(Nc1ccc2c(c1)nc1n2CCSC1)c1ccco1 | - | - | 63 | - | - | - | - | -
Cc1cc(NC(=O)c2cccc(COc3ccc(Br)cc3)c2)no1 | - | - | 49 | - | - | - | 41 | -
c1csc(-c2csc3ncnc(NCCCN4CCOCC4)c23)c1 | - | - | 46 | - | - | - | - | -
Cc1ccc(CN=C2Nc3ccccc3CS2)cc1 | - | - | 59 | - | - | - | - | -
Cc1cccc(-n2cnc3cc(C(=O)N4CCCCC4)ccc32)c1 | - | - | - | - | - | . | . | .
COc1ccc(-n2cc(C(=O)c3ccccc3O)cn2)cc1 | - | - | 65 | - | - | - | - | -
CCOC(=O)c1oc2ccc(S(=O)(=O)Nc3ccc4c(c3)n(C)c(=O)n4C)cc2c1C | - | - | 60 | - | - | 57 | - | -
Cc1ccc(-c2cc(C(=O)NCCCN3CCOCC3)no2)cc1 | - | - | 56 | - | - | - | - | -
CCc1nnc(NC(=O)C2CCCN2S(=O)(=O)c2ccc(C)cc2)s1 (centres undefined) | - | - | - | - | - | . | . | .
COc1ccc(N2C(=O)CC(N3CCC(O)(c4cccc(C(F)(F)F)c4)CC3)C2=O)cc1 (centres undefined) | - | - | - | - | - | . | . | .
CC(/C=N\NC(=O)Cn1c(C)nc2ccccc21)=C\c1ccccc1 | - | - | 70 | - | - | 69 | 15 | 17
O=C(NC1CC1)c1cc2c(s1)-c1ccccc1OC2 | - | - | 71 | - | - | 63 | - | -
C(=N\N1CCN(c2ccccn2)CC1)/c1cccc2ccccc12 | . | - | . | . | - | . | . | .
CC[n+]1c(C=C2C=C(C)OC(C)=C2)sc2ccccc21 | - | - | 84 | - | - | 85 | 27 | -
Cc1nn(C)c(C)c1/C=C/C(=O)c1ccc(Cl)cc1Cl | - | - | 66 | - | - | 65 | 13 | -
O=[N+]([O-])c1ccc2c(c1)C(O)n1ncnc1S2 (centres undefined) | - | - | - | - | - | . | . | .
CCc1ccc(NC(=O)CSc2nc3ccsc3c(=O)n2CCCCCC(=O)O)cc1 | - | - | - | - | - | . | . | .
Cc1ccc(SCCNC(=O)c2ccc(CN3CCOCC3)cc2)cc1 | - | - | - | - | - | . | . | .
CN(C)S(=O)(=O)Oc1cccc(C(=O)Nc2ccc(Cl)cc2)c1 | - | - | 71 | - | - | 56 | - | -
COc1ccc(CCNC(=O)Cn2c(=O)oc3ccccc32)cc1OC | - | - | - | - | - | . | . | .
SMILES | STAT1 blocker | L929 necroptosis | STAT3 inh-1 | STAT3 activator | TNF necrop inh | STAT3 inh-2 | NFkB inh STAT3ct | STAT1 inh 2
Cc1cc([N+](=O)[O-])ccc1N=Nc1c(N)[nH]n(-c2ccccc2)c1=O | - | - | - | - | - | . | . | .
CCN(CC)C(=O)c1ccc(S(=O)(=O)N2CCC(c3nc4ccccc4s3)CC2)cc1 | - | - | 67 | - | - | 51 | - | 18
COc1ccc(-c2noc(CCCC(=O)O)n2)cc1 | - | - | 57 | - | - | 45 | 30 | -
O=C(COC(=O)/C=C/c1ccc2c(c1)OCO2)Nc1ccccc1 | - | - | - | - | - | . | . | .
Cc1nc2ccccc2cc1OCc1ccccc1 | - | - | 69 | - | - | 50 | - | -
COc1cccc(COc2cc3ccccc3nc2C)c1 | - | - | 80 | - | - | 76 | 21 | -
CCOc1ccc(-c2nnc(-c3ccccc3)o2)cc1 | - | - | 66 | - | - | - | - | -
COc1ccc(-c2cc(C(=O)N3CCN(C(c4ccccc4)c4ccccc4)CC3)no2)cc1OC | - | - | - | - | - | . | . | .
CC1CCCN(C(=O)c2ccc(S(=O)(=O)N3CCC(c4nc5ccccc5s4)CC3)cc2)C1 (centres undefined) | - | - | 53 | - | - | 50 | 14 | 18
Cc1[nH]c2c(C)cccc2c1CC(=O)O | - | - | - | - | - | . | . | .
Cc1sc2ncnc(NCC(C)(C)N3CCOCC3)c2c1C | - | - | 47 | - | - | 56 | 16 | 18
CC1(C)Oc2ccc(NC(=O)C3COc4ccccc4O3)cc2O1 (centres undefined) | - | - | 64 | - | - | - | - | -
CC1CCN(c2nc3ccc(C(=O)N4CCN(Cc5ccc6c(c5)OCO6)CC4)cc3s2)CC1 | - | - | 49 | - | - | - | - | -
S=C(NCCc1ccccc1)Nc1cccc2cnccc12 | - | - | 68 | - | - | 73 | 25 | 23
COc1ccc(-c2noc(CCC(=O)O)n2)cc1 | - | . | - | - | - | . | . | .
CC(C)OC(=O)/C(C#N)=C/c1cn(C)c2ccccc12 | . | - | . | . | - | . | . | .
O=C(Nc1ccc(N2CCOCC2)cc1)C1CCCCC1 | - | - | - | - | - | . | . | .
O=C1C(C=Nc2ccccc2O)=C(O)c2ccccc21 | - | - | 49 | - | - | - | - | -
Cc1cc(NC(=O)COC(=O)c2cccc(OCc3ccccc3)c2)no1 | - | - | - | - | - | . | . | .
Nc1n[nH]c2cc(=O)n(-c3cccc(C(F)(F)F)c3)nc12 | - | - | - | - | - | . | . | .
Oc1c(I)cc(I)c2cccnc12 | - | - | - | - | - | . | . | .
Cc1ccccc1Nc1nc(-c2sc(NC(=O)c3ccco3)nc2C)cs1 | - | - | - | - | - | . | . | .
CN(C)c1ccc(-c2nnc(-c3cccs3)o2)cc1 | - | - | 55 | - | - | - | - | -
COc1ccc(S(=O)(=O)n2nc(OC(=O)c3ccccc3Br)cc2N)cc1 | - | - | - | - | - | . | . | .
CC1(C)Oc2ccc3ccc(=O)oc3c2-c2cnoc21 | - | - | - | - | - | . | . | .
COCC1CCN(Cc2nc(-c3cccs3)no2)C1 (centres undefined) | - | - | - | - | - | . | . | .
